These results are taken from PubChem BioAssay AID488910 (Broad Institute, 2010).

In all, about 20,000 compounds went through this assay and about 25 (0.1%) were called active.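 Rule for the calls: active = mean replicate protection from cytokine-induced ATP loss at least 50% and at least 75% of replicates each reaching 50%; inconclusive = meets only one of the two criteria, mean or replicate share; inactive = fails both the mean and replicate share criteria.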 What follows is part of a selection rich in actives, with near analogues and random picks from the rest.

This test in a line: protection of INS-1E cells from cytokine death, primary screen, ATP luminescence, single point (AID 488910). As to conditions: INS-1E cytokine-induced death, 48 h, at 10 µM, stronger effect = higher value, normalised: neutral wells 0, positive control 100. The gist of the method: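 Assay system – rat INS-1E insulinoma cell line · Quantity – 8000 cells per well · Buffer or medium – RPMI without phenol red, 5% FBS · Schedule – 48 h co-treatment, 10 min post-lysis read · Technique – luminescent ATP assay (CellTiter-Glo)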
On to `C[C@@H]1CN([C@H](C)CO)C(=O)Cc2cc(NC(=O)CCCCCC(=O)Nc3ccccc3N)ccc2O[C@H]1CN(C)S(=O)(=O)c1ccc(F)cc1`, for which the protection from cytokine-induced ATP loss was 9.28% (inactive).

Consider `COc1ccc(NC(=O)N(C)C[C@@H]2Oc3c(NS(=O)(=O)c4ccc(OC)cc4)cccc3C(=O)N([C@H](C)CO)C[C@@H]2C)cc1`, for which the protection from cytokine-induced ATP loss is 8.49% (inactive).

For `COc1ccc(NC(=O)N(C)C[C@H]2Oc3ccc(N(C)C)cc3C(=O)N([C@H](C)CO)C[C@H]2C)cc1`, the protection from cytokine-induced ATP loss was 1.38% (inactive).

As for `C[C@H]1CN([C@@H](C)CO)C(=O)Cc2cc(NS(=O)(=O)c3cccs3)ccc2O[C@@H]1CN(C)S(=O)(=O)c1cn(C)cn1`, the protection from cytokine-induced ATP loss was 6.75% (inactive).

Turning to `C[C@@H]1CN([C@H](C)CO)C(=O)Cc2cc(NC(=O)Cn3cnnn3)ccc2O[C@H]1CN(C)Cc1ccc(C(F)(F)F)cc1`, the protection from cytokine-induced ATP loss is 1.99% (inactive).

Turning to `C[C@@H]1CN([C@@H](C)CO)C(=O)c2cc(NS(=O)(=O)c3ccc(F)cc3)ccc2O[C@@H]1CN(C)C(=O)NC1CCCCC1`, the protection from cytokine-induced ATP loss was -2.78% (inactive).

In the case of `C[C@H]1CN([C@@H](C)CO)C(=O)c2cccc(NC(=O)NC3CCCCC3)c2O[C@H]1CN(C)CC1CCCCC1`, the protection from cytokine-induced ATP loss was -14.4% (inactive).

As for `CC(C)NC(=O)Nc1ccc2c(c1)CC(=O)N([C@H](C)CO)C[C@@H](C)[C@@H](CN(C)C(=O)Nc1ccc3c(c1)OCO3)O2`, the protection from cytokine-induced ATP loss is 9.22% (inactive).

Take `C[C@H]1CN([C@@H](C)CO)C(=O)c2cccc(NC(=O)C3CCCCC3)c2O[C@H]1CN(C)C(=O)NC1CCCCC1`: the protection from cytokine-induced ATP loss was 6.52% (inactive).

For the molecule `O=C(O)CCCCCCC(=O)N/N=C/c1ccncc1Br`, the protection from cytokine-induced ATP loss was 6.66% (inactive).

`CC(C)NC(=O)Nc1ccc2c(c1)CC(=O)N([C@H](C)CO)C[C@@H](C)[C@H](CN(C)S(=O)(=O)c1ccccc1)O2`: the protection from cytokine-induced ATP loss is 9.86% (inactive).

For `C[C@@H]1CN([C@@H](C)CO)C(=O)c2cc(NC(=O)Nc3cccc4ccccc34)ccc2O[C@@H]1CN(C)C(=O)Nc1cccc2ccccc12`, the protection from cytokine-induced ATP loss was -6.66% (inactive).

For the molecule `C[C@@H]1CN([C@H](C)CO)C(=O)c2cc(NS(=O)(=O)c3ccccc3)ccc2O[C@H]1CN(C)S(=O)(=O)c1ccc(Cl)cc1`, the protection from cytokine-induced ATP loss was -7.86% (inactive).

Consider `Cc1ccc(S(=O)(=O)N(C)C[C@H]2Oc3c(NS(=O)(=O)c4cccs4)cccc3C(=O)N([C@@H](C)CO)C[C@@H]2C)cc1`, for which the protection from cytokine-induced ATP loss was -3.52% (inactive).

In the case of `COc1ccc(S(=O)(=O)Nc2ccc3c(c2)CC(=O)N([C@H](C)CO)C[C@@H](C)[C@@H](CN(C)C(=O)Nc2cccc4ccccc24)O3)cc1`, the protection from cytokine-induced ATP loss was 0.838% (inactive).

In the case of `C[C@@H]1CN([C@@H](C)CO)C(=O)c2cccc(NC(=O)C3CC3)c2O[C@@H]1CN(C)Cc1ccccc1`, the protection from cytokine-induced ATP loss is 1.55% (inactive).

Consider `C[C@@H]1CN([C@@H](C)CO)C(=O)c2cc(NS(C)(=O)=O)ccc2O[C@@H]1CN(C)C(=O)Nc1ccccc1`, for which the protection from cytokine-induced ATP loss was -5.38% (inactive).

With `COc1ccc(NC(=O)N(C)C[C@@H]2Oc3c(NC(=O)C4CCOCC4)cccc3C(=O)N([C@H](C)CO)C[C@@H]2C)cc1`, the protection from cytokine-induced ATP loss is 5.6% (inactive).

For the molecule `COc1ccc(NC(=O)Nc2ccc3c(c2)C(=O)N([C@H](C)CO)C[C@H](C)[C@@H](CN(C)C(=O)NC2CCCCC2)OCCCC[C@@H](C)O3)cc1`, the protection from cytokine-induced ATP loss is 14.1% (inactive).

On to `C[C@H]1CN([C@@H](C)CO)C(=O)Cc2cc(NC(=O)Nc3ccc(C(F)(F)F)cc3)ccc2O[C@@H]1CN(C)S(=O)(=O)c1ccc(Cl)cc1`, for which the protection from cytokine-induced ATP loss is -4.37% (inactive).

Turning to `C[C@H]1CN([C@@H](C)CO)C(=O)Cc2cc(NC(=O)Nc3ccc(F)cc3)ccc2O[C@H]1CN(C)S(=O)(=O)c1ccc(F)cc1`, the protection from cytokine-induced ATP loss is -1.52% (inactive).

As for `C[C@H](CO)N1C[C@H](C)[C@H](CN(C)C)Oc2ccc(NC(=O)c3ccncc3)cc2CC1=O`, the protection from cytokine-induced ATP loss is 2% (inactive).

In the case of `C[C@@H]1CN([C@@H](C)CO)C(=O)Cc2cc(NC(=O)Nc3ccc(F)cc3)ccc2O[C@@H]1CN(C)S(=O)(=O)c1ccccc1`, the protection from cytokine-induced ATP loss is 13.1% (inactive).

On to `C[C@@H]1CN([C@@H](C)CO)C(=O)c2cc(NC(=O)CCN3CCOCC3)ccc2O[C@@H]1CN(C)S(=O)(=O)c1ccccc1`, for which the protection from cytokine-induced ATP loss is 8.45% (inactive).

`C[C@@H]1CN([C@H](C)CO)C(=O)Cc2cc(NC(=O)Nc3cccc4ccccc34)ccc2O[C@@H]1CN(C)Cc1ccc(C(F)(F)F)cc1`: the protection from cytokine-induced ATP loss was -18.8% (inactive).

As to `COc1ccc(S(=O)(=O)Nc2ccc3c(c2)C(=O)N([C@H](C)CO)C[C@@H](C)[C@H](CN(C)S(=O)(=O)c2ccc(C)cc2)O3)cc1`, the protection from cytokine-induced ATP loss is -13.4% (inactive).

As for `COc1ccc(NC(=O)Nc2ccc3c(c2)C(=O)N([C@H](C)CO)C[C@H](C)[C@H](CN(C)C(=O)Nc2c(C)noc2C)OCCCC[C@@H](C)O3)cc1`, the protection from cytokine-induced ATP loss is 12% (inactive).

For `COc1ccc(NC(=O)N(C)C[C@@H]2Oc3ccc(NC(=O)Nc4ccccc4)cc3CC(=O)N([C@H](C)CO)C[C@@H]2C)cc1`, the protection from cytokine-induced ATP loss was 9.6% (inactive).

Regarding `COc1ccc(NC(=O)N(C)C[C@@H]2Oc3ccc(NC(=O)CCCN(C)C)cc3CC(=O)N([C@H](C)CO)C[C@H]2C)cc1`, the protection from cytokine-induced ATP loss is 7.7% (inactive).

As to `Cc1ccc(S(=O)(=O)N(C)C[C@@H]2Oc3c(NC(=O)Nc4ccc(F)cc4)cccc3C(=O)N([C@H](C)CO)C[C@H]2C)cc1`, the protection from cytokine-induced ATP loss is 40.9% (inactive).

Consider `C[C@@H]1CN([C@@H](C)CO)C(=O)Cc2cc(NS(=O)(=O)c3ccc(F)cc3)ccc2O[C@@H]1CN(C)S(=O)(=O)c1cccs1`, for which the protection from cytokine-induced ATP loss was 4.79% (inactive).

As for `CC(C)NC(=O)Nc1ccc2c(c1)C(=O)N([C@@H](C)CO)C[C@@H](C)[C@H](CN(C)Cc1ccc(Cl)c(Cl)c1)O2`, the protection from cytokine-induced ATP loss was -9.43% (inactive).

Take `C[C@H]1CN([C@@H](C)CO)C(=O)c2cccc(NS(=O)(=O)c3cn(C)cn3)c2O[C@@H]1CN(C)C(=O)Nc1ccc(F)cc1`: the protection from cytokine-induced ATP loss was 11.3% (inactive).

Consider `CC(C)NC(=O)N(C)C[C@H]1Oc2ccc(NS(C)(=O)=O)cc2CC(=O)N([C@@H](C)CO)C[C@@H]1C`, for which the protection from cytokine-induced ATP loss is 2.48% (inactive).

Turning to `Cc1ccc(S(=O)(=O)N(C)C[C@@H]2Oc3ccc(NC(=O)Nc4ccc5c(c4)OCO5)cc3C(=O)N([C@@H](C)CO)C[C@@H]2C)cc1`, the protection from cytokine-induced ATP loss is 20.1% (inactive).

For the molecule `Cc1cccc(CN(C)C[C@H]2OCc3cn(nn3)CCCC(=O)N([C@@H](C)CO)C[C@H]2C)c1`, the protection from cytokine-induced ATP loss was -2.7% (inactive).

For `C[C@H]1CN([C@@H](C)CO)C(=O)c2cccc(NC(=O)C3CCOCC3)c2O[C@H]1CN(C)S(C)(=O)=O`, the protection from cytokine-induced ATP loss is 10.3% (inactive).

As for `COc1ccc(S(=O)(=O)Nc2ccc3c(c2)CC(=O)N([C@@H](C)CO)C[C@@H](C)[C@@H](CN(C)C(=O)Nc2c(C)noc2C)O3)cc1`, the protection from cytokine-induced ATP loss was 9.17% (inactive).

Turning to `C[C@H]1CN([C@@H](C)CO)C(=O)Cc2cc(NC(=O)Nc3cccc4ccccc34)ccc2O[C@@H]1CN(C)S(=O)(=O)c1cn(C)cn1`, the protection from cytokine-induced ATP loss was 4.42% (inactive).

On to `O=C(O)CCCCCC(=O)N/N=C/c1ccco1`, for which the protection from cytokine-induced ATP loss was 17.1% (inactive).

Consider `C[C@@H]1CN([C@@H](C)CO)C(=O)c2cccc(NS(=O)(=O)c3cccs3)c2O[C@H]1CN(C)Cc1ccncc1`, for which the protection from cytokine-induced ATP loss is 4.56% (inactive).

For `C[C@@H]1CN([C@H](C)CO)C(=O)Cc2cc(NC(=O)c3ccncc3)ccc2O[C@@H]1CN(C)Cc1ccncc1`, the protection from cytokine-induced ATP loss was 13.2% (inactive).

On to `C[C@H]1CN([C@@H](C)CO)C(=O)Cc2cc(NC(=O)NC3CCCCC3)ccc2O[C@@H]1CN(C)Cc1ccc(Oc2ccccc2)cc1`, for which the protection from cytokine-induced ATP loss was -49.9% (inactive).

In the case of `COc1ccc(CN(C)C[C@H]2Oc3c(NS(=O)(=O)c4ccccc4)cccc3C(=O)N([C@@H](C)CO)C[C@H]2C)cc1`, the protection from cytokine-induced ATP loss is 2.69% (inactive).

`Cc1noc(C)c1NC(=O)Nc1ccc2c(c1)C(=O)N([C@H](C)CO)C[C@H](C)[C@H](CN(C)Cc1ccc(Oc3ccccc3)cc1)O2`: the protection from cytokine-induced ATP loss is -15.9% (inactive).

On to `C[C@@H]1CN([C@@H](C)CO)C(=O)c2cccc(NC(=O)Nc3ccc(F)cc3)c2O[C@@H]1CN(C)C(=O)Nc1ccccc1`, for which the protection from cytokine-induced ATP loss was 7.56% (inactive).

On to `Cc1ccc(S(=O)(=O)N(C)C[C@@H]2Oc3c(NS(=O)(=O)c4ccc(F)cc4)cccc3C(=O)N([C@@H](C)CO)C[C@H]2C)cc1`, for which the protection from cytokine-induced ATP loss was 15.4% (inactive).

For the molecule `C[C@H]1CN([C@@H](C)CO)C(=O)c2cccc(NC(=O)c3ccncc3)c2O[C@@H]1CN(C)C`, the protection from cytokine-induced ATP loss is 7.37% (inactive).

In the case of `Cc1noc(C)c1S(=O)(=O)Nc1ccc2c(c1)CC(=O)N([C@H](C)CO)C[C@H](C)[C@H](CN(C)S(=O)(=O)c1cn(C)cn1)O2`, the protection from cytokine-induced ATP loss is 15.3% (inactive).

For `C[C@@H]1CN([C@@H](C)CO)C(=O)c2cccc(NS(=O)(=O)c3ccc(Cl)cc3)c2O[C@@H]1CN(C)C(=O)Nc1ccccc1`, the protection from cytokine-induced ATP loss is 0.662% (inactive).

Regarding `COc1cc(Br)cc(/C=N/NC(=O)c2ccccn2)c1O`, the protection from cytokine-induced ATP loss is -83.9% (inactive).

Consider `COc1cc(/C=N/NC(=O)CCCCCCC(=O)Nc2ccccc2O)ccc1O`, for which the protection from cytokine-induced ATP loss is -6.33% (inactive).

Consider `C[C@H](CO)N1C[C@H](C)[C@H](CN(C)C(=O)Nc2cccc3ccccc23)Oc2ccc(NS(C)(=O)=O)cc2C1=O`, for which the protection from cytokine-induced ATP loss was 4.67% (inactive).

For `C[C@@H]1CN([C@H](C)CO)C(=O)Cc2cc(NS(=O)(=O)c3cn(C)cn3)ccc2O[C@@H]1CN(C)C(=O)Nc1ccccc1`, the protection from cytokine-induced ATP loss is 10.7% (inactive).

Regarding `CC(C)NC(=O)Nc1cccc2c1O[C@H](CN(C)S(=O)(=O)c1cccs1)[C@@H](C)CN([C@H](C)CO)C2=O`, the protection from cytokine-induced ATP loss was 5.81% (inactive).

Take `C[C@@H]1CN([C@H](C)CO)C(=O)c2cccc(NS(=O)(=O)c3ccc(F)cc3)c2O[C@@H]1CN(C)S(=O)(=O)c1ccc(Cl)cc1`: the protection from cytokine-induced ATP loss is 0.697% (inactive).
